From BindingDB's records for doi:10.1016/j.ejmech.2008.02.028 (Institute of Chemical Technology, 2008)

Target: Glutathione hydrolase 1 proenzyme (Homo sapiens, UniProt P19440)
Test: Inhibition of gamma-glutamyltranspeptidase by colorimetric assay
Outline: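 Colorimetric read-out at 405 nm by a standard procedure. IC50 is the […] giving 50% inhibition of enzyme activity. Values are the average of three independent experiments (n = 3).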

Sequence of Glutathione hydrolase 1 proenzyme (P19440 1-380 limits assumed): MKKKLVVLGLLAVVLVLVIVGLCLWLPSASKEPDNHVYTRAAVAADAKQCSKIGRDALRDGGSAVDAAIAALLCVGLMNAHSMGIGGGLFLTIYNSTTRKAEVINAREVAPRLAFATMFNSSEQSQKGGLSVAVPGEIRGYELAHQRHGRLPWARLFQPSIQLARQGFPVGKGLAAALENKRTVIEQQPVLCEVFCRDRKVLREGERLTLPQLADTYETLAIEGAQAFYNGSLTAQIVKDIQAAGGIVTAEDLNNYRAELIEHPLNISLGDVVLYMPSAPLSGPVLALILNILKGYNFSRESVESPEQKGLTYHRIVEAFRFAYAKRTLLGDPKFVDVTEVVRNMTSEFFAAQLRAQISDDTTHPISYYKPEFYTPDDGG
Sequence of Glutathione hydrolase 1 proenzyme (P19440 381-569 limits assumed): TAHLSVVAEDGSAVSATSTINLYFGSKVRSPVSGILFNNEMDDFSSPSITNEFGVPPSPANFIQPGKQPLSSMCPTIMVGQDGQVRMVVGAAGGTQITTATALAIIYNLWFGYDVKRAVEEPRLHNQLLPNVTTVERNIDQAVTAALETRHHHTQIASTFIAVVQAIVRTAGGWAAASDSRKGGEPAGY

IC50 [µM] | SMILES
> 30 | CNC(=O)C1=C(C)C2Sc3ccccc3N=C2C(C(=O)NC)C1c1ccccc1OC (configuration not stated) [2-(2-Methoxyphenyl)-N,N',4-trimethyl-2,10-dihydro-1H-phenothiazine-1,3-dicarboxamide]
> 30 | CNC(=O)C1=C(C)C2Sc3ccccc3N=C2C(C(=O)NC)C1c1ccc2c(c1)OCO2 (configuration not stated) [2-(1,3-Benzodioxol-5-yl)-N,N',4-trimethyl-2,10-dihydro-1H-phenothiazine-1,3-dicarboxamide]
